# Experimental data: ChEMBL document CHEMBL1799921, “3-(1,3,4-Thiadiazole-2-yl)quinoline derivatives: synthesis, characterization and anti-microbial activity” (Eur J Med Chem, 2011)
# Assays:
# [1] = tested on: Staphylococcus aureus; assay: Antibacterial activity against Staphylococcus aureus measured at MIC after 18 hrs by halo zone test; format: functional
# In short: (§1)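 Disk diffusion. Strains subcultured 18 h at 37 °C in BHI, then suspended in saline by McFarland to about 10⁵ CFU/mL. Suspension mixed 1:1 with antibiotic agar at 40 °C and plated. 6.0 mm paper disks loaded with dilutions from a DMSO stock (1 mg per 100 of DMSO). Incubated 18 h at 36 °C. Inhibition zone (mm) measured at the MIC. Amoxicillin and DMSO disks as controls.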
# [2] = tested on: Streptococcus pyogenes; assay: Antibacterial activity against Streptococcus pyogenes measured at MIC after 18 hrs by halo zone test; format: functional; in short: as §1
# [3] = tested on: Salmonella typhimurium; assay: Antibacterial activity against Salmonella Typhimurium measured at MIC after 18 hrs by halo zone test; format: functional, Salmonella enterica subsp. enterica serovar Typhimurium; in short: as §1
# [4] = tested on: Escherichia coli; assay: Antibacterial activity against Escherichia coli measured at MIC after 18 hrs by halo zone test; format: functional; in short: as §1
# [5] = tested on: Staphylococcus aureus; assay: Antibacterial activity against Staphylococcus aureus after 18 hrs by macro-dilution test; format: functional
# In short: (§2)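 Tube macro-dilution. Compounds in DMSO serially diluted to final […]. 24 h old inoculum added to each tube. Standard inoculum […]. Incubated 18 h at 37 °C. MIC is the lowest concentration with no visible growth, read visually. DMSO negative and amoxicillin positive controls.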
# [6] = tested on: Streptococcus pyogenes; assay: Antibacterial activity against Streptococcus pyogenes after 18 hrs by macro-dilution test; format: functional; in short: as §2
# [7] = tested on: Salmonella typhimurium; assay: Antibacterial activity against Salmonella Typhimurium after 18 hrs by macro-dilution test; format: functional, Salmonella enterica subsp. enterica serovar Typhimurium; conditions: Salmonella enterica; in short: as §2
# [8] = tested on: Escherichia coli; assay: Antibacterial activity against Escherichia coli after 18 hrs by macro-dilution test; format: functional; in short: as §2
# [9] = Cytotoxicity against rat H9c2 cells assessed as cell viability at 1.57 to 200 mg/mL after 48 hrs by MTT assay; format: cell-based; conditions: read-out: Activity
# In short: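 Subconfluent H9c2 cardiac myoblasts treated with increasing concentrations for 48 h at 37 °C in 5% CO₂, alongside untreated cells. Then washed in PBS and given MTT (5 mg/mL) for 45 min at 37 °C. Crystals dissolved in acid isopropanol, absorbance read at 570 nm. Viability is absorbance of treated relative to untreated cells. Triplicate. DMSO and amoxicillin controls.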
# [10] = in the assay text read “1.57 to 200 ug/mL” for “1.57 to 200 mg/mL”
SMILES,MIC [5] [µg/mL],MIC [6] [µg/mL],MIC [7] [µg/mL],MIC [8] [µg/mL],inhibition zone (IZ) [1] [mm],inhibition zone (IZ) [2] [mm],inhibition zone (IZ) [3] [mm],inhibition zone (IZ) [4] [mm],"viability at 48 h [9, 10] [%]",viability at 48 h [9] [%]
CC(=O)N1N=C(N(C(C)=O)C2CCCCC2)SC1c1cc2ccccc2nc1Cl (configuration not stated),256,256,64,128,14.03,17.38,14.59,15.63,,
CC(=O)N1N=C(N(C(C)=O)C2CCCCCCC2)SC1c1cc2ccccc2nc1Cl (configuration not stated),128,128,64,256,14.57,14.33,18.82,17.86,,
CC(=O)N1N=C(N(C(C)=O)C2CCCC2)SC1c1cc2cccc(C)c2nc1Cl (configuration not stated),128,64,128,128,19,17.71,15.13,16.08,,
CC(=O)N1N=C(N(C(C)=O)C2CCCCC2)SC1c1cc2cccc(C)c2nc1Cl (configuration not stated),128,128,256,256,15.42,13.09,12.01,16.75,,
CC(=O)N1N=C(N(C(C)=O)C2CCCCCCC2)SC1c1cc2cccc(C)c2nc1Cl (configuration not stated),256,256,128,256,18.77,15.45,17.84,19,,
CC(=O)N(C1=NN(C(C)=O)C(c2cc3cccc(C)c3nc2Cl)S1)c1ccc(C)cc1 (configuration not stated),64,64,64,64,18.92,18.32,17.27,18.16,,
CC(=O)N(C1=NN(C(C)=O)C(c2cc3cccc(C)c3nc2Cl)S1)c1ccc([N+](=O)[O-])cc1 (configuration not stated),64,64,64,64,16.54,15.27,19.16,13.03,,
CC1(C)S[C@@H]2[C@H](NC(=O)[C@H](N)c3ccc(O)cc3)C(=O)N2[C@H]1C(=O)O [AMOXICILLIN],32,32,32,32,20.85,19.57,21.82,22.05,,

# Further molecules by falling MIC [5], results first:
MIC [5] [µg/mL],MIC [6] [µg/mL],MIC [7] [µg/mL],MIC [8] [µg/mL],SMILES,inhibition zone (IZ) [1] [mm],inhibition zone (IZ) [2] [mm],inhibition zone (IZ) [3] [mm],inhibition zone (IZ) [4] [mm],"viability at 48 h [9, 10] [%]",viability at 48 h [9] [%]
64,64,64,64,CC(=O)N(C1=NN(C(C)=O)C(c2cc3ccccc3nc2Cl)S1)c1ccc([N+](=O)[O-])cc1 (configuration not stated),14.29,14.92,17.03,14.34,,
64,64,256,256,CC(=O)NC1=NN(C(C)=O)C(c2cc3cccc(C)c3nc2Cl)S1 (configuration not stated),13.66,16.77,18.08,18.34,,
64,32,32,64,CC(=O)N(C1=NN(C(C)=O)C(c2cc3cccc(C)c3nc2Cl)S1)c1ccccc1C (configuration not stated),15.8,19.14,16.11,17.9,> 80,
64,16,32,64,CC(=O)N(C1=NN(C(C)=O)C(c2cc3cccc(C)c3nc2Cl)S1)c1cc(F)ccc1F (configuration not stated),21.99,16.13,16.6,15.36,,> 80
32,64,32,32,CC(=O)N(C1=NN(C(C)=O)C(c2cc3cccc(Cl)c3nc2Cl)S1)c1ccc([N+](=O)[O-])cc1 (configuration not stated),19.81,16.32,17.25,12.56,> 80,
32,32,32,64,CC(=O)N1N=C(N(C(C)=O)C2CCCC2)SC1c1cc2ccccc2nc1Cl (configuration not stated),20.63,19.93,18.6,19.79,> 80,
32,16,32,32,CC(=O)N(C1=NN(C(C)=O)C(c2cc3ccccc3nc2Cl)S1)c1ccccc1C (configuration not stated),15.66,17.14,16.06,15.84,> 80,
32,16,64,32,CC(=O)N(C1=NN(C(C)=O)C(c2cc3ccccc3nc2Cl)S1)c1ccc(C)cc1 (configuration not stated),18.27,17,16.89,16.4,> 80,
16,64,32,32,CC(=O)N(C1=NN(C(C)=O)C(c2cc3cccc(Cl)c3nc2Cl)S1)c1ccccc1C (configuration not stated),19.76,13.84,16.86,15.59,> 80,
16,64,32,32,CC(=O)N(C1=NN(C(C)=O)C(c2cc3ccccc3nc2Cl)S1)c1cc(F)ccc1F (configuration not stated),17.41,14.74,16.67,20.13,,> 80
